Calls of active or inactive are those of the source. The calls are words filed in the database; no cut-off is given here.
What was measured:
[1] = target: Poly [ADP-ribose] polymerase 1 (Homo sapiens) (UniProt P09874); assay: Inhibition of human full-length PARP1 expressed in bacterial expression system assessed as reduction in enzyme mediated autoPARylation at 100 uM using NAD+ as substrate preincubated for 30 mins followed by substrate addition and measured after 2 hrs by immunoblot analysis; conditions: time 2.5 hrs
Chain of Poly [ADP-ribose] polymerase 1 (Homo sapiens) (P09874 whole entry): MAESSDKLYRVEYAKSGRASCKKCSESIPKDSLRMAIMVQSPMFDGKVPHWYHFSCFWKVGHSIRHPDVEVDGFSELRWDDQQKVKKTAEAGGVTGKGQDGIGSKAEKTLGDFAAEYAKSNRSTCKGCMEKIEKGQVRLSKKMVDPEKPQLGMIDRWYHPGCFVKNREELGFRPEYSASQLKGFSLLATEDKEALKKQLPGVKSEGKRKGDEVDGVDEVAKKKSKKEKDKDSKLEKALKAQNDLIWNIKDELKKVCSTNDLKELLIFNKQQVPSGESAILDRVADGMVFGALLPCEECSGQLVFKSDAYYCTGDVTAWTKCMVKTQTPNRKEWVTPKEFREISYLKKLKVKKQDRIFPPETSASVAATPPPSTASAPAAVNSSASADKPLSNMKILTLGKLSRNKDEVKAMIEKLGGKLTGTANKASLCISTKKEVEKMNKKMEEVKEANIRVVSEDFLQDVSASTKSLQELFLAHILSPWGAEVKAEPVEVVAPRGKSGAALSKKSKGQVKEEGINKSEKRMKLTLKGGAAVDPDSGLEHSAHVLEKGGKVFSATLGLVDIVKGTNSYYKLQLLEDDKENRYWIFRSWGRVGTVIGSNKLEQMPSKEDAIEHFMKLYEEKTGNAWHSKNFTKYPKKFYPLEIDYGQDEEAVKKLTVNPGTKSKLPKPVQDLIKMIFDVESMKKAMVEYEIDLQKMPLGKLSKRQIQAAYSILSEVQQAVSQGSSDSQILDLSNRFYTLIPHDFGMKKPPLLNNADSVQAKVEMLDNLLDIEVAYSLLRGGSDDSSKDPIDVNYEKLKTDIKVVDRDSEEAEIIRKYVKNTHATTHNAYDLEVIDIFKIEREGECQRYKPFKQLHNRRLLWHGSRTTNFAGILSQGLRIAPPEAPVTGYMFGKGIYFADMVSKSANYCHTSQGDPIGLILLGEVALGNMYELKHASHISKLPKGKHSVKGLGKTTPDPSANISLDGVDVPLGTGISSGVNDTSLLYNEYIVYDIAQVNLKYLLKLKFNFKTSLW
Procedure, shortened: (§1)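 Full-length human PARP1 or PARP2, expressed recombinantly in and purified from bacteria, auto-PARylated without or with 100 μM compound. Read-out was immunoblot with an anti-PAR antibody. Loading control was anti-His₆ for PARP1 and anti-PARP2 antibody for PARP2. Signal was quantified by densitometry normalized to the loading control, with significance testing.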

[2] = target: T1, Poly [ADP-ribose] polymerase 2 (Homo sapiens, UniProt Q9UGN5); assay: Inhibition of human full-length PARP2 expressed in bacterial expression system assessed as reduction in enzyme mediated autoPARylation at 100 uM using NAD+ as substrate preincubated for 30 mins followed by substrate addition and measured after 2 hrs by immunoblot analysis; conditions: time 2.5 hrs; procedure, shortened: as §1
T1 sequence (Q9UGN5 whole entry): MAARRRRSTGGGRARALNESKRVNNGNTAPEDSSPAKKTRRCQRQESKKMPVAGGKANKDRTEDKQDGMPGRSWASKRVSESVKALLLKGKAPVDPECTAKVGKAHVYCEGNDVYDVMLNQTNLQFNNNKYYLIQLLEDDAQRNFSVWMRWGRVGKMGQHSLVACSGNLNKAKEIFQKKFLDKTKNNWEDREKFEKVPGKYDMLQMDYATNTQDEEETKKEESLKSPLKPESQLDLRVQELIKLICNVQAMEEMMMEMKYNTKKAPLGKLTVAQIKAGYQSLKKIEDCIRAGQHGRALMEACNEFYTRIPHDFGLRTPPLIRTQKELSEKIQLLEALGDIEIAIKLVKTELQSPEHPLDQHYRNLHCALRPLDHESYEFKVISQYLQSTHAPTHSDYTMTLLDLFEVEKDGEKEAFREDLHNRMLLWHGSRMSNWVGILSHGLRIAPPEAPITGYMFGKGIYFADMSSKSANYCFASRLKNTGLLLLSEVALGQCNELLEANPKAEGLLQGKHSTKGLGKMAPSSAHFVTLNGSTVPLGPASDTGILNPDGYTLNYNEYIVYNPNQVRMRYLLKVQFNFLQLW

HAP1 [3] = assay: Inhibition of PARP in human HAP1 PARP1-KO cell lysates assessed as reduction in protein ADP-ribosylation at 100 uM using NAD+ as substrate measured after 2 hrs by immunoblot analysis; type: subcellular
Procedure, shortened: (§2)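 HAP1 or HAP1/PARP1-KO cell lysates were ADP-ribosylated without or with 100 μM compound. Protein ADP-ribosylation was detected by immunoblot with the AF1521 macrodomain pan-ADPr binding reagent, with anti-GAPDH as loading control. Densitometric signal was normalized to loading control and tested for significance.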

[4] = target: T1, Poly [ADP-ribose] polymerase 2; assay: Inhibition of human full-length PARP2 expressed in bacterial expression system assessed as reduction in enzyme mediated autoPARylation using NAD+ as substrate preincubated for 30 mins followed by substrate addition and measured after 2 hrs by immunoblot analysis
[5] = target: T2, Protein mono-ADP-ribosyltransferase PARP10 (Homo sapiens, UniProt Q53GL7); assay: Inhibition of human PARP10 catalytic domain expressed in bacterial expression system assessed as reduction in enzyme mediated autoPARylation using NAD+ as substrate measured after 2 hrs by immunoblot analysis
T2 sequence (Q53GL7 whole entry): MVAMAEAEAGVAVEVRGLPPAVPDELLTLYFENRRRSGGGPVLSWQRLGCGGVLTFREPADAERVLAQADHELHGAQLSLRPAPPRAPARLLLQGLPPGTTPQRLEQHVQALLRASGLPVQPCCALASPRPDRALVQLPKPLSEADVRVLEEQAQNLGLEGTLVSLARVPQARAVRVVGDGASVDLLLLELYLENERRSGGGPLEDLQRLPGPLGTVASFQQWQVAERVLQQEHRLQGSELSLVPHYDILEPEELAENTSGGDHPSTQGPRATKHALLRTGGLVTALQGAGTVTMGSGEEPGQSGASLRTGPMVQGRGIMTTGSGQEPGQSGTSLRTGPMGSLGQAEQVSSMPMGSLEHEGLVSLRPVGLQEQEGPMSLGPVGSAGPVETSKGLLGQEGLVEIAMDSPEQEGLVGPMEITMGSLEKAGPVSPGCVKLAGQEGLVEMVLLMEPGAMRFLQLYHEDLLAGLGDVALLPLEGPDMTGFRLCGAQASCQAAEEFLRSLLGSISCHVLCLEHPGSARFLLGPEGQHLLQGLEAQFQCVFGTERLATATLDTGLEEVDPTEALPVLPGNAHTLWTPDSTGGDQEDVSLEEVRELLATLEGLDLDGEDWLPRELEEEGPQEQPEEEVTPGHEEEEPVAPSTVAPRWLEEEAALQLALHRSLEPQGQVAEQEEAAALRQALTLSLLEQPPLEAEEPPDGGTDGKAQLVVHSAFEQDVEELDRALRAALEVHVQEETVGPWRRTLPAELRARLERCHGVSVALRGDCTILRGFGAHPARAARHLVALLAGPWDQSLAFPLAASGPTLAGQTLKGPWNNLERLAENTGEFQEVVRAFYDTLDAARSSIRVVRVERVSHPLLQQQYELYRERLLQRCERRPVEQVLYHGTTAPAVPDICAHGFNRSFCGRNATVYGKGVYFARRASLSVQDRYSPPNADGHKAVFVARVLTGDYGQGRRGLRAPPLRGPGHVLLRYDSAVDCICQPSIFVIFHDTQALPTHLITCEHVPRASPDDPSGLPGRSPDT

HAP1 [6] = assay: Inhibition of PARP in human HAP1 cell lysates assessed as reduction in protein ADP-ribosylation at 100 uM using NAD+ as substrate measured after 2 hrs by immunoblot analysis; type: subcellular; procedure, shortened: as §2
[7] = target: T3, Poly [ADP-ribose] polymerase tankyrase-1 (Homo sapiens) (UniProt O95271); assay: Inhibition of human PARP5a catalytic domain expressed in bacterial expression system assessed as reduction in enzyme mediated autoPARylation at 100 uM using NAD+ as substrate measured after 2 hrs by immunoblot analysis
T3 sequence (whole entry): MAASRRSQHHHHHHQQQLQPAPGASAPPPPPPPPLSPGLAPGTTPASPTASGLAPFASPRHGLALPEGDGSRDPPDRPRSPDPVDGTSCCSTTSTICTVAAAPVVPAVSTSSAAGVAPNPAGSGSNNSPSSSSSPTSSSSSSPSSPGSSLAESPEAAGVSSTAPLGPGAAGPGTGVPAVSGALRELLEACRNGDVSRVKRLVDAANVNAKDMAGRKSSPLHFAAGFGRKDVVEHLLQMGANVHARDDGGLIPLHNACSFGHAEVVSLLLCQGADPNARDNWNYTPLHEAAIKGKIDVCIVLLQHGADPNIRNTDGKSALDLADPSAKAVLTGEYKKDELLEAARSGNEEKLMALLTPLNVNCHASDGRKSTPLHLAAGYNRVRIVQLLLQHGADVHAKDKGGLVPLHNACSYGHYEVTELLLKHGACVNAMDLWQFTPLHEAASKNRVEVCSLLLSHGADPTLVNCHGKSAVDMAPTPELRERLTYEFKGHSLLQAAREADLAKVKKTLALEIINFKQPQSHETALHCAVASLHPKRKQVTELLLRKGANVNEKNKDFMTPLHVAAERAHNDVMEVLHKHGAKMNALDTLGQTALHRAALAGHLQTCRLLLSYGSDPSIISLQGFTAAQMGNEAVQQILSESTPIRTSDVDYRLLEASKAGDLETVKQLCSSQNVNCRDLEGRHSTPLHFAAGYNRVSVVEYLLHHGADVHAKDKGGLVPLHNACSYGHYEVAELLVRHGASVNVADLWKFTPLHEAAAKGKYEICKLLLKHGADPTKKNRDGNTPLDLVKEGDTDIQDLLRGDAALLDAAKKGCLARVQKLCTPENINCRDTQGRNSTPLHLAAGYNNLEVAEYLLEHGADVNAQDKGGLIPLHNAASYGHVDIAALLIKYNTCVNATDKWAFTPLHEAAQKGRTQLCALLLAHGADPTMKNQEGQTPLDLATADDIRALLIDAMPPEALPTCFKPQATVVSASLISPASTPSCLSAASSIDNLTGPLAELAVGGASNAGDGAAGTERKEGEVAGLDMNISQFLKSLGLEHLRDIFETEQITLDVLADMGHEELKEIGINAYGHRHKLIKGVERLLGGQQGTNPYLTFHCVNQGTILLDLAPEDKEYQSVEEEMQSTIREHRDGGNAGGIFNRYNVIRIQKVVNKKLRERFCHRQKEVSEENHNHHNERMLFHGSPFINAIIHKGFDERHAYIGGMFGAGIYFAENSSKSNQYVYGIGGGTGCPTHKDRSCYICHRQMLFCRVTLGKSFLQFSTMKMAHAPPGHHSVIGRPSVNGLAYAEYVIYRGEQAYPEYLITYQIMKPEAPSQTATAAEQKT
Procedure, shortened: (§3)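 Catalytic domains of human PARP5a (PARylation) and PARP10 (MARylation), bacterially expressed and purified, were auto-ADP-ribosylated with NAD⁺ without or with 100 μM compound. Detection was by immunoblot using the AF1521 macrodomain pan-ADPr binding reagent, with anti-His₆ loading control. Densitometry was normalized to the loading control.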

[8] = target: T4, Protein mono-ADP-ribosyltransferase PARP10 (Homo sapiens) (UniProt Q53GL7); assay: Inhibition of human PARP10 catalytic domain expressed in bacterial expression system assessed as reduction in enzyme mediated autoPARylation at 100 uM using NAD+ as substrate measured after 2 hrs by immunoblot analysis; procedure, shortened: as §3
T4 sequence (whole entry): T2 sequence (Q53GL7 whole entry)

Compound | inhibition [1] | inhibition [2] | inhibition (HAP1 [3]) | IC50 [4] [µM] | IC50 [5] [µM] | inhibition (HAP1 [6]) | inhibition [7] | inhibition [8]
CC(=O)c1cccc(CNc2ccccc2C(N)=O)c1 | inactive | – | – | – | – | – | – | –
CC(=O)c1cccc(CCCOc2ccccc2C(N)=O)c1 | – | Active | – | – | – | – | – | –
CC(=O)c1cccc(CCOc2ccccc2C(N)=O)c1 | inactive | Active | Active | 59.7 | 48.3 | Active | Active | Active
O=C(c1cc(Cc2n[nH]c(=O)c3ccccc23)ccc1F)N1CCN(C(=O)C2CC2)CC1 | – | – | Active | – | – | Active | – | –
CC(=O)c1cccc([C@H](C)Oc2ccccc2C(N)=O)c1 | – | Active | – | – | – | – | – | –
CC(=O)c1cccc(C(=O)Nc2ccccc2C(N)=O)c1 | inactive | – | – | – | – | – | – | –
CC(=O)c1cc(COc2ccccc2C(N)=O)ccc1F | inactive | Active | Active | 50.1 | 39.4 | Active | Active | Active
CC(=O)c1cccc([C@@H](C)Oc2ccccc2C(N)=O)c1 | – | Active | – | – | – | – | – | –
CC(=O)c1cccc(CCOc2ccc(F)cc2C(N)=O)c1 | inactive | Active | Active | 51.5 | 36.9 | Active | Active | Active
CC(=O)c1cccc(COc2ccccc2C(N)=O)c1 | inactive | Active | Active | 102 | 15.3 | Active | Active | Active
